Sampled rows, rich in hits. Any-hit rate of the full collection: about 2.4%.
Rin1-Abl PPI inh – blocks binding of human Rin1 to Abl. actives 0.4% (n = 360,000). P00519+Q13671. AID 588664. TR-FRET Rin1/Abl binding, biochemical. inhibition, % at 7.35 µM; in the data active means inhibition above about 5%, passing the limit was not always enough
Neddyl block – cullin neddylation inhibition; inhibition, % at 25 µM; actives 0.58% (n = 360,000); P61081+Q13564; TR-FRET cullin neddylation, biochemical; in the data active means inhibition above about 36%
Rpn11 inh – Rpn11 (human) deubiquitinase inhibition; O00487; inhibition, % at 20 µM; human 26S proteasome, Ub4-pepOG fluorescence polarization; 20S core pre-blocked with epoxomicin; actives 0.59% (n = 360,000);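 active means inhibition at 20 µM, scaled to each plate's controls, above about 33%, limit read from the data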
TPT1 inhibitor – inhibitors of Candida albicans tRNA 2'-phosphotransferase TPT1; recombinant caTPT1, FP RNA substrate dephosphorylation; inhibition, % at 5 µM; actives 0.81% (n = 300,000);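 active means inhibition above the mean of all tested compounds plus 3 SD, set per screening campaign, cut at about 24% in these data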
CSN deneddyl inh – CSN deneddylation inhibition; actives 0.38% (n = 360,000); AID 651999; Q92905; inhibition, % at 12.5 µM; Purified CSN, SCF-Nedd8-OG deneddylation, fluorescence polarization;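 active means pattern-corrected inhibition above about 35%, with an unprinted fluorescence ratio check between 0.5 and 1.5, limit read from the data, passing the limit was not always enough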
Target sequence (Q92905 whole entry, looked up, one chain of several): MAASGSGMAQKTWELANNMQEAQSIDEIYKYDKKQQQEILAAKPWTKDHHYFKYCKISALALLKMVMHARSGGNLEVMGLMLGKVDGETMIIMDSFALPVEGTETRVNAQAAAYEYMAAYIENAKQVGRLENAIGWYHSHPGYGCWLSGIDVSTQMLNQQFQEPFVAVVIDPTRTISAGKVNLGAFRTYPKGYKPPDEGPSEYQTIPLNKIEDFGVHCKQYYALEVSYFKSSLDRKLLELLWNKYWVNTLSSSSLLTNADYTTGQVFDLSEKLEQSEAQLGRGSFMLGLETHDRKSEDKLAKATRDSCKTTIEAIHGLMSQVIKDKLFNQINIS
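Assay system: purified human Csn5 enzyme expressed in HEK293T cells; Input: 0.24 nM Csn5 enzyme, final concentration; Reagent: 10 nM SCFSkp2-Nedd8OG; Compound dosing: 12.5 µM single point; Times: reaction 90 min, room temperature; Technique: fluorescence polarization readout.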
HNF4A DNA FP – change in binding of human HNF4 alpha to DNA. activity change, % at 10 µM. actives 0.3% (n = 360,000). HNF4a-FITC DNA binding, fluorescence polarization, 1 h. P41235; in the data active means activity change above about 30%, passing the limit was not always enough
TPT1 inh confirm – TPT1 (C. albicans) inhibition, confirmation. shares compounds with TPT1 inhibitor. recombinant caTPT1, fluorescence polarization, RNase T1 coupled. inhibition, % at 5 µM. actives 74% (n = 2,400);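 active means inhibition above the primary screen limit, the mean inhibition of all tested compounds plus 3 SD, cut at about 25% in these data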
RNase T1 inh – counter-screen for TPT1 inhibitors: inhibitors of Aspergillus oryzae RNase T1; shares compounds with TPT1 inhibitor; RNase T1 cleavage, fluorescence polarization, 1536-well; inhibition, % at 5 µM; actives 83% (n = 2,400); AID 2153;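 active means inhibition above the solvent-only control well mean plus 3 SD, limit set per screening run, cut at about 23% in these data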;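 further: inhibitors block cleavage so intact labeled substrate keeps polarization high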
Target sequence (P00651 whole entry, looked up): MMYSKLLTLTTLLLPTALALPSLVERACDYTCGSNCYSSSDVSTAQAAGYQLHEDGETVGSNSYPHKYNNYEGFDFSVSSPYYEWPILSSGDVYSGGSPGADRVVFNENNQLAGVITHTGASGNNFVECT
Of the large screens only hits and unclear results are named; the others gave an inactive call (follow-up assays come after a bar, where shown).

Cc1ccc(NC(=O)/C(C#N)=C/c2cn(CC(=O)NCc3ccco3)c3ccccc23)cc1C	TPT1 inhibitor 29 (not shown: Neddyl block, Rpn11 inh) | TPT1 inh confirm 67 | RNase T1 inh 80
COC(=O)c1ccccc1NC(=O)Cn1c(CCC(=O)O)ccc1-c1cccs1	TPT1 inhibitor 32 | TPT1 inh confirm inactive | RNase T1 inh 32
CN(C)CCOC(=O)c1ccc2c(c1)S(=O)(=O)c1ccccc1C2=O	none
O=C(CNC(=O)c1cccc(F)c1)N/N=C/c1cccs1	none
Cn1nnnc1SCc1nc2scc(-c3ccc(Cl)cc3)c2c(=O)[nH]1	TPT1 inhibitor 29, HNF4A DNA FP 39 (not shown: Rpn11 inh) | TPT1 inh confirm 50 | RNase T1 inh 59
CC1CCCC(C)N1C(=O)COC(=O)Cc1ccc(F)cc1 (configuration not stated)	none
CN(C)c1ccc(/C=N/N(CCC#N)C2=NS(=O)(=O)c3ccccc32)cc1	TPT1 inhibitor 27 (not shown: Rpn11 inh) | TPT1 inh confirm inactive | RNase T1 inh inactive
CCOc1ccc2oc(C(=O)OCC(=O)NC3CCCC3)c(C)c2c1	none (not shown: Neddyl block, TPT1 inhibitor)
c1ccc(-c2ccccc2OCCCCN2CCCCC2)cc1	TPT1 inhibitor 51 | TPT1 inh confirm inactive | RNase T1 inh inactive
COc1cc(/C=C2/SC(=S)N(Cc3ccccc3)C2=O)cc(Cl)c1O	TPT1 inhibitor 37 (not shown: Rpn11 inh) | TPT1 inh confirm inactive | RNase T1 inh 22
CN(C)c1ccc(/C=C2\CCCc3c2nc2ccccc2c3C(=O)O)cc1	TPT1 inhibitor 25 | TPT1 inh confirm 28 | RNase T1 inh 39
CCN(CC)c1ccc(/C=N/Nc2nc3ccccc3[nH]2)c(O)c1	TPT1 inhibitor 34 | TPT1 inh confirm inactive | RNase T1 inh inactive
NC(=O)N/N=C/c1sc(=O)n(-c2ccccc2)c1Cl	TPT1 inhibitor 39 (not shown: Rpn11 inh) | TPT1 inh confirm 47 | RNase T1 inh 66
Cc1ccc2oc(=O)c3cnn(CC(=O)N(CCCN4CCOCC4)Cc4ccco4)c3c2c1	none
CCCC1=[N+](CC(=O)c2ccccc2)CCn2cccc21	TPT1 inhibitor 86 | TPT1 inh confirm inactive | RNase T1 inh inactive
O=C(Oc1c(CN2CCOCC2)cc(Cl)c2cccnc12)c1ccccc1	none
O=C1/C(=C\c2ccc(O)cc2)SC(=S)N1Cc1ccccc1	TPT1 inhibitor 75, HNF4A DNA FP 94 (not shown: Rpn11 inh) | TPT1 inh confirm 83 | RNase T1 inh 84
Cc1ccc(NC(=O)N/C=C/c2ccco2)cc1C	TPT1 inhibitor 24 (not shown: Rpn11 inh) | TPT1 inh confirm 61 | RNase T1 inh 73
COc1ccc(C(C)C)cc1-c1cncc(NC(C)=O)n1	none (no result: TPT1 inhibitor)
CC1CCCCc2nc3c(c(=O)n21)CCCC3 (configuration not stated)	none (no result: TPT1 inhibitor)
CCCN(CCC)c1ccc(/C=C/c2ccc3cc(OCC)ccc3n2)cc1	TPT1 inhibitor 57 (not shown: Neddyl block, Rpn11 inh) | TPT1 inh confirm 93 | RNase T1 inh 97
COc1cc(/C=C/C(=O)O[C@H]2[C@H](O[C@@H]3O[C@@H](C)[C@H](O)[C@@H](O)[C@H]3O)[C@@H](O)[C@H](OCCc3ccc(O)c(OC)c3)O[C@@H]2CO)ccc1O	none (no result: TPT1 inhibitor)
CN1CCN(NC(=O)c2cn(-c3ccccc3)nc2-c2cccs2)CC1	none
CCC(C(=O)NC1CCCCC1)n1c2ccccc2c2nc(=O)cc(C)n21 (configuration not stated)	none
COCc1cc(C)nc(OC)c1C(N)=O	none
COc1ccccc1NS(=O)(=O)c1cc([N+](=O)[O-])ccc1N/N=C/c1c(C)[nH]c2ccccc12	TPT1 inhibitor 101, HNF4A DNA FP 57 (not shown: Rpn11 inh) | TPT1 inh confirm 104 | RNase T1 inh 107
O=C1/C(=C/c2ccc(O)c([N+](=O)[O-])c2)SC(=S)N1Cc1ccccc1	none
Cc1ccc(C(=O)N/C(=C/c2ccc(-c3ccc([N+](=O)[O-])cc3)o2)C(=O)NCCCN(C)C)cc1	TPT1 inhibitor 26 | TPT1 inh confirm 24 | RNase T1 inh 33
O=C(Nc1ccn(-c2ccccc2)n1)c1ccccc1Br	TPT1 inhibitor 34 | TPT1 inh confirm inactive | RNase T1 inh inactive
O=C1N/C(=C/c2ccc(N3CCOCC3)o2)C(=O)N1c1cccc(Cl)c1	Rpn11 inh 65, TPT1 inhibitor 82 | TPT1 inh confirm 168 | RNase T1 inh 166
CSCc1nc2sc(C(=O)Nc3nc(C)cs3)c(C)c2c(=O)[nH]1	TPT1 inhibitor 33 (not shown: Rpn11 inh) | TPT1 inh confirm 39 | RNase T1 inh 51
CCCNC(=O)Cn1c(=O)/c(=C\c2ccc(-c3ccc([N+](=O)[O-])cc3)o2)s/c1=C\C(=O)C(C)(C)C	TPT1 inhibitor 109 (not shown: Rpn11 inh) | TPT1 inh confirm 99 | RNase T1 inh 99
O=C(NCCN1CCOCC1)c1cccc(S(=O)(=O)N(Cc2ccccc2)c2ccccc2)c1	none
CCN(CC)c1ccc(/C=C(/C#N)c2nc3ccc(C)cc3[nH]2)c(OC(C)C)c1	TPT1 inhibitor 139 (not shown: Rpn11 inh) | TPT1 inh confirm 130 | RNase T1 inh 124
C[C@@H](c1ccccc1)N1C[C@H]2CCCN2c2cc(Br)ccc2S1(=O)=O	none (no result: TPT1 inhibitor)
O=C(CCCC(=O)NNC(=O)Nc1ccccc1)NNC(=O)Nc1ccccc1	none
CCOc1ccc(-n2ccnc2SCC(=O)Nc2cc(C)on2)cc1	TPT1 inhibitor 119 | TPT1 inh confirm inactive | RNase T1 inh inactive
C/C(CC(=O)NCc1ccco1)=N\NC(=O)Cc1ccc(-c2ccccc2)cc1	TPT1 inhibitor 38 | TPT1 inh confirm inactive | RNase T1 inh inactive
CC1(C)Cc2c(c(N3CCOCC3)nc3sc(-c4ccc(C(=O)O)o4)c(N)c23)CO1	TPT1 inhibitor 33, CSN deneddyl inh 62, HNF4A DNA FP 85 (not shown: Neddyl block, Rpn11 inh) | TPT1 inh confirm 35 | RNase T1 inh 47
Cc1c(C(=O)N2CCCCCC2)c(S(=O)(=O)Nc2ccc(F)cc2)c(C)n1C	none
O=C(N/N=C/c1c(O)ccc2ccccc12)c1cccnc1	TPT1 inhibitor 64, HNF4A DNA FP 43 (not shown: Rpn11 inh) | TPT1 inh confirm 99 | RNase T1 inh 98
CCN(CC)S(=O)(=O)c1cccc(NC(=O)COC(=O)CCc2nc3ccccc3s2)c1	TPT1 inhibitor 128 | TPT1 inh confirm inactive | RNase T1 inh inactive
CC(=Nc1ccc(C)cc1)c1sc2ccccc2c1O	TPT1 inhibitor 74 | TPT1 inh confirm 75 | RNase T1 inh 87
Cc1cnc(NC(=O)c2ccc(-c3ccc([N+](=O)[O-])cc3)o2)s1	none (no result: TPT1 inhibitor)
CCC(C)(O)c1[nH]c2ccc(C(F)(F)F)cc2c1C (configuration not stated)	none
O=C(N/N=C/c1c(O)ccc2ccccc12)c1ccc[n+](CCO)c1	none
O=C(Cc1ccc(Cl)c(Cl)c1)Nc1cccc(S(=O)(=O)N2CCOCC2)c1	TPT1 inhibitor 62 | TPT1 inh confirm inactive | RNase T1 inh inactive

High-throughput results: PubChem, several laboratories
